Measurements taken from ChEMBL document CHEMBL1129338, “Inhibitors of acyl-CoA:cholesterol O-acyltransferase. synthesis and pharmacological activity of (+/-)-2-dodecyl-alpha-phenyl-N-(2,4,6-trimethoxyphenyl)-2H-tetrazole-5- acetamide and structurally related tetrazole amide derivatives” (J Med Chem, 1996).
pIC50: −log10 of the molar value.

What was measured:
Oryctolagus cuniculus [1] = test: % change in total cholesterol(TC) versus (T0)- at which drug intervention begins at a dose of 5 mg/kg in chronic cholesterol-fed rabbit model; type: functional
Outline: (§1)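 Male New Zealand rabbits (1-1.5 kg) were meal-fed 50 g/day of chow with 0.5% cholesterol, 3% coconut oil and 3% peanut oil. After 1 week, compound was added to the diet for 2 weeks at 5 or 25 mg/kg. Plasma total cholesterol came from cardiac blood of fasted animals after nitrogen asphyxiation. It was compared with cholesterol-fed progression controls or with T0, the start of drug intervention, when plasma cholesterol was taken 24 h after the drug meal.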

Rattus norvegicus [2] = test: Percent change in total cholesterol (TC) in cholic acid (0.5%)-, cholesterol (1.5%) -, and peanut oil (5.5%)- fed rats at a dose 30 mg/kg.; type: functional
Oryctolagus cuniculus [3] = test: % change in total cholesterol(TC) versus progression control (PC) with out drug intervention in chronic cholesterol-fed rabbit model at a dose of 25 mg/kg; type: functional; outline: as §1
[4] = biological target: T1, Sterol O-acyltransferase 1 (Mus musculus) (UniProt Q61263); test: In vitro inhibitory activity against acyl coenzyme A:cholesterol acyltransferase 1 in cell culture assay using murine IC-21 macrophages at 0.1 uM
T1 sequence (whole entry): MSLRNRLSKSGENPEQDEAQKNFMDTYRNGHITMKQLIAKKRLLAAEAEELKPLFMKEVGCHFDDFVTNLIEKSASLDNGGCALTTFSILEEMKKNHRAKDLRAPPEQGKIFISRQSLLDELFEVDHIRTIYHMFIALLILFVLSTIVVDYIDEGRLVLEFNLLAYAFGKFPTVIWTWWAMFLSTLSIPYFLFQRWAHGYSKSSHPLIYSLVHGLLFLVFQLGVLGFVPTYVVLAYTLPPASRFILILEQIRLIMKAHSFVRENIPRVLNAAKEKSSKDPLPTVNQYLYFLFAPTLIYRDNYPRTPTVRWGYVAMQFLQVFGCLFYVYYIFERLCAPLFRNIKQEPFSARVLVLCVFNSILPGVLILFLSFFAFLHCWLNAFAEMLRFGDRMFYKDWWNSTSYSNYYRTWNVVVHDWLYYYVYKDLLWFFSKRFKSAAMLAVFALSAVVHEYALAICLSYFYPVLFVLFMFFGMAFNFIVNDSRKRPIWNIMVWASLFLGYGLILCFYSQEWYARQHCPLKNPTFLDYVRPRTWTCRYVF
Outline: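 IC-21 mouse macrophages were preincubated 16 h in serum-free DMEM with 20 µM albumin and phosphatidylserine/cholesterol vesicles. The vesicles were sonicated in 150 mM NaCl, 5 mM MOPS, 1 mM EDTA, pH 7.4, and filter-sterilized. Medium was then replaced with serum-free DMEM containing the compound in DMSO at 0.1 µM. Percent inhibition was read, with cell protein measured by the Lowry method.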

Rattus norvegicus [5] = test: In vitro percent decrease in cholesterol activity at 30 mg/kg in acute rat screen; type: functional; settings: in the assay text read “In vivo” for “In vitro”
Outline: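 Rats received a single gavage dose of 30 mg/kg, suspended in carboxymethylcellulose/Tween-20 in water, followed by one high-fat, high-cholesterol meal. The read-out was inhibition of the overnight rise in plasma total cholesterol, as percent change.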

Oryctolagus cuniculus [6] = test: Oral bioactivity expressed as %inhibition after 4 hours of drug administration (dose 25 mg/kg) in rabbit bioassay; type: functional
Outline: (§2)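 Plasma was taken before dosing and at 1, 2 and 4 h. Plasma (0.2 mL) was hexane-extracted, dried and redissolved in chloroform/methanol 2:1. It was then tested for ACAT inhibition in the liver microsomal assay alongside spiked standards and a 2.5 µM CI-976 reference.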

Oryctolagus cuniculus [7] = test: % change in total cholesterol(TC) versus progression control (PC) with out drug intervention in chronic cholesterol-fed rabbit model at a dose of 5 mg/kg; type: functional; outline: as §1
[8] = biological target: T2, Sterol O-acyltransferase 1 (Rattus norvegicus, UniProt O70536); test: In vitro inhibitory activity against acyl coenzyme A:cholesterol acyltransferase 1 of liver microsomes isolated from cholesterol-fed rats.
T2 sequence (O70536 whole entry): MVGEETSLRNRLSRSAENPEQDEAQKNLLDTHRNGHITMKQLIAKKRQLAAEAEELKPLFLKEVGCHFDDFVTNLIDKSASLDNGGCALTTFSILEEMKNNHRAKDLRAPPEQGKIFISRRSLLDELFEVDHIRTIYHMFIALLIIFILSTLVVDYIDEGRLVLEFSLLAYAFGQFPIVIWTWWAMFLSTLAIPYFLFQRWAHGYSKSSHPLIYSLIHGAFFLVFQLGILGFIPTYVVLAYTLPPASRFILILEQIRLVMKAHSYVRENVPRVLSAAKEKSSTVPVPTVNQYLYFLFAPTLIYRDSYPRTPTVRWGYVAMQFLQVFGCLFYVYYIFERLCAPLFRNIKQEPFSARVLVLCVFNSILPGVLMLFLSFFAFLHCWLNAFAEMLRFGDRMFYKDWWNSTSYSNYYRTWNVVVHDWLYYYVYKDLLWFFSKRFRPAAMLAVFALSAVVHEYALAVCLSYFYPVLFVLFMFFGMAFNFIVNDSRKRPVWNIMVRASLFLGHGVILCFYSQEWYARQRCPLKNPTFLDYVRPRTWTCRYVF
Outline: (§3)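 ACAT inhibition was measured in hepatic microsomes isolated from cholesterol-fed rats. Each determination was run in triplicate, and IC50 was reported.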

[9] = biological target: Sterol O-acyltransferase 1 (Mus musculus) (UniProt Q61263); test: Percent change of compound against Acyl coenzyme A:cholesterol acyltransferase 1 in cell culture assay using murine IC-21 macrophages at 0.1(uM)
Oryctolagus cuniculus [10] = test: Percent change in total cholesterol(TC) versus (T0)- at which drug intervention begins at a dose of 25 mg/kg in the chronic cholesterol-fed rabbit model; type: functional; outline: as §1
[11] = biological target: T2, Sterol O-acyltransferase 1; test: Inhibitory concentration against Acyl coenzyme A:cholesterol acyltransferase 1 from rat liver; outline: as §3
[12] = system: Acyl-CoA:cholesterol acyltransferase (Rattus norvegicus); test: Ability to reduce cholesterol absorption, i.e. the appearance of lymph cholesteryl ester at a dose of 10 mg/kg
Rattus norvegicus [13] = test: Percent change in non High Density Lipoproteins (HDL) in Chronic Cholesterol -Fed rat model at a dose 30 mg/kg
Oryctolagus cuniculus [14] = test: Dose response in cholesterol fed rabbit after oral administration; type: functional
Outline: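 Cholesterol-fed rabbit model with oral dosing across a dose series, 8 animals per dose. Plasma cholesterol reduction was averaged at each dose. ED50, the dose lowering plasma total cholesterol 50%, was calculated from these mean responses with the median-effect equation.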

Oryctolagus cuniculus [15] = test: Oral bioactivity expressed as %inhibition after 4 hours of drug administration (dose 50 mg/kg) in rabbit bioassay; type: functional; outline: as §2
[16] = biological target: T3, Acyl-CoA:cholesterol acyltransferase (Oryctolagus cuniculus, UniProt Q95214); test: Inhibitory concentration against Acyl coenzyme A:cholesterol acyltransferase 1 from rabbit intestine
T3 sequence (Q95214 whole entry): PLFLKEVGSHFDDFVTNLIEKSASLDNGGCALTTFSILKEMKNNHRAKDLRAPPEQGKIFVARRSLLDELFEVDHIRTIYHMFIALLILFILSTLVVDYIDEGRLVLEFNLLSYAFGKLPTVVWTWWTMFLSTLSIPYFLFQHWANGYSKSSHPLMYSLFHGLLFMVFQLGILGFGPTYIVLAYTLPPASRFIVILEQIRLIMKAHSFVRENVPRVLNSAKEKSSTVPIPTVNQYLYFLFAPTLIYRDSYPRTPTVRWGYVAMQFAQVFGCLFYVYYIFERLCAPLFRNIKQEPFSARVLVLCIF

Rattus norvegicus [17] = test: Effective dose to lower nonHDL-C in a cholesterol fed rat model in vivo; type: functional
Rattus norvegicus [18] = test: % change in total cholesterol in Chronic Cholesterol-Fed rat model at dose 30 mg/kg; type: functional
Outline: (§4)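 Rats ate a high-fat, high-cholesterol diet for 14 days. During the second week they received the test compound daily by gavage at 30 mg/kg, in a carboxymethylcellulose/Tween-20 aqueous vehicle. Plasma lipids (total cholesterol, HDL-C, non-HDL-C) were read as percent change.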

Rattus norvegicus [19] = test: Percent change in High Density Lipoproteins (HDL) in Chronic Cholesterol -Fed rat model at a dose 30 mg/kg; type: functional; outline: as §4
Rattus norvegicus [20] = test: Change in total cholesterol in Chronic Cholesterol-Fed rat model at dose 30 mg/kg; type: functional; outline: as §4
Rattus norvegicus [21] = test: Percent change in total cholesterol (TC) in cholic acid (0.5%) - cholesterol (1.5% - peanut oil (5.5%) - fed rats at a dose 30 mg/kg; type: functional
[22] = biological target: T4, Acyl-CoA:cholesterol acyltransferase (Oryctolagus cuniculus) (UniProt Q95214); settings: at 25 mg/kg
T4 sequence (whole entry): T3 sequence (Q95214 whole entry)

Oryctolagus cuniculus [23] = test: Change in total cholesterol(TC) versus progression control (PC) with out drug intervention in chronic cholesterol-fed rabbit model at a dose of 5 mg/kg; type: functional; outline: as §1
[24] = biological target: T4, Acyl-CoA:cholesterol acyltransferase (Oryctolagus cuniculus); settings: 25 mg/kg
Oryctolagus cuniculus [25] = test: Change in total cholesterol(TC) versus (T0)- at which drug intervention begins at a dose of 5 mg/kg in chronic cholesterol-fed rabbit model; type: functional; outline: as §1
Oryctolagus cuniculus [26] = test: Change in total cholesterol(TC) versus progression control (PC) with out drug intervention in chronic cholesterol-fed rabbit model at a dose of 25 mg/kg; type: functional; outline: as §1

Structure (SMILES)	Change (Rattus norvegicus [2]) [%]	Change (Oryctolagus cuniculus [3]) [%]	inhibition [4] [%]	inhibition in vivo at 25 mg/kg (Oryctolagus cuniculus [6]) [%]	Change (Oryctolagus cuniculus [7]) [%]	pIC50 [8]	Change (Rattus norvegicus [13]) [%]	inhibition in vivo at 50 mg/kg (Oryctolagus cuniculus [15]) [%]	Change (Rattus norvegicus [19]) [%]	also measured
CCCCCCCCCCCCc1nnn(C(C(=O)Nc2c(OC)cc(OC)cc2OC)c2ccccc2)n1 (stereo not given)	<65	<68	52	0	<63	7.68				Change (Oryctolagus cuniculus [1]): <11%; Decrease (Rattus norvegicus [5]): 65%
CCCCCCCCCCCCn1nnc(C(=O)Nc2c(OC)cc(OC)cc2OC)n1						4.45				Change [9]: 21%
CCCCCCCCCCCCn1nnc(C(C(=O)Nc2c(OC)cc(OC)cc2OC)c2ccccc2)n1 (stereo not given)	<63	<78	40	0	<71	7.64	<68	4	83	Change (Oryctolagus cuniculus [10]): <38%; pIC50 [11]: 7.64; Reduction [12]: 79%; ED50 (Oryctolagus cuniculus [14]): 0.1 mg/kg; pIC50 [16]: 8.10; ED50 (Rattus norvegicus [17]): 6.4 mg/kg; Change (Rattus norvegicus [18]): <60%
CCCCCCCCCCCCc1nnn(C(C(=O)Nc2c(C(C)C)cccc2C(C)C)c2ccccc2)n1 (stereo not given)	<77	<68	67	91	<55	7.82			50	Change (Oryctolagus cuniculus [10]): <20%; Change (Oryctolagus cuniculus [1]): 18%; Decrease (Rattus norvegicus [5]): 77%
C=CCCCCCCCCCn1nnc(C(C(=O)Nc2c(OC)cc(OC)cc2OC)c2ccccc2)n1 (stereo not given)	<56		54			7.27	<77	26	102	Change (Rattus norvegicus [20]): <72%
C=CCCCCCCCCCCn1nnc(C(C(=O)Nc2c(OC)cc(OC)cc2OC)c2ccccc2)n1 (stereo not given)	<63		37			7.60	<58	37	98	Change (Rattus norvegicus [20]): <52%
CCCCCCCCCCCCn1nnc(C(C)C(=O)Nc2c(OC)cc(OC)cc2OC)n1 (stereo not given)			49			7.51				Change (Rattus norvegicus [21]): <55%
CCCCCCCCCCC(C)(C)C(=O)Nc1c(OC)cc(OC)cc1OC [CL-976]										inhibition [22]: 45%; Change (Oryctolagus cuniculus [23]): <28%; ED50 (Oryctolagus cuniculus [14]): 21.8 mg/kg; Change [24]: 19%; ED50 (Rattus norvegicus [17]): 19 mg/kg; Change (Oryctolagus cuniculus [25]): 96%; Change (Oryctolagus cuniculus [26]): <54%
